The test system of assay [1] is Panel (Carcinoma cell lines). In words: Mean graph mid point for growth inhibition of human cancer cell lines. Type of assay: functional. Details: unit not given here. The procedure, abridged:
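Mean graph midpoint of growth inhibition, taken across all human cancer cell lines successfully tested. Compounds were tested at concentrations up to […], and GI50 is the concentration giving 50% growth inhibition.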

Assay [2] deals with T1, DNA topoisomerase 1 (Homo sapiens) (UniProt P11387).
T1 sequence (whole entry): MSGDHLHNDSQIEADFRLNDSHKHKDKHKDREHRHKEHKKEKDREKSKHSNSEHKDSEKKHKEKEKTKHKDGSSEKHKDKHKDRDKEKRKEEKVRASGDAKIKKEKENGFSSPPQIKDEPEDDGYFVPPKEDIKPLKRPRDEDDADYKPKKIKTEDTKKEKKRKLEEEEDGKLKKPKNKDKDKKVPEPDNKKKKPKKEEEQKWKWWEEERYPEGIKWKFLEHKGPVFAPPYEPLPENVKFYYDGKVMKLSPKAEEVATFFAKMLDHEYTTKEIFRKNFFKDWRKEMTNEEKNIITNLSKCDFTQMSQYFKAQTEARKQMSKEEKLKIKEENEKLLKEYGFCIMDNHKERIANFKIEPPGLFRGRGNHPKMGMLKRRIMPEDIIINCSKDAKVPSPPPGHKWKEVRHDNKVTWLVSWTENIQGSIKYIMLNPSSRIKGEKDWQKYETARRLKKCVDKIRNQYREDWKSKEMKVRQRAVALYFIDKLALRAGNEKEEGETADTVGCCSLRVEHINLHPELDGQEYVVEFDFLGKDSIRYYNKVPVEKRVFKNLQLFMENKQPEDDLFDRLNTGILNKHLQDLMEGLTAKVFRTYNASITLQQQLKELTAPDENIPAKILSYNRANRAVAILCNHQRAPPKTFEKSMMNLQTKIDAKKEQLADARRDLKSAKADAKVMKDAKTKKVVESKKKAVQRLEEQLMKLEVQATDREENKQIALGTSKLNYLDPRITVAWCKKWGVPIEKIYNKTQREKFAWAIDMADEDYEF
In words: Induction of topoisomerase I mediated DNA cleavage; Activity similar to 1 uM camptothecin.

The nature of assay [3]: Growth inhibitory activity against human CNSSF-539 cell line. Type of assay: functional. A digest of the protocol: (§1)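 Growth inhibition in human cancer cell culture. GI50 is the concentration giving 50% growth inhibition. Compounds were tested at concentrations up to […].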
The subject of a further assay is HOP-62. Nature of the assay: Growth inhibitory activity against human lung HOP-62 cell line. Type of assay: functional. A digest of the protocol:
as §1

In a further assay the test system is MDA-MB-435. Nature of the assay: Growth inhibitory activity against human breast MDA-MB-435 cell line. Type of assay: functional. A digest of the protocol:
as §1

In another assay the test system is UACC-62. In words: Growth inhibitory activity against human melanoma UACC-62 cell line. Type of assay: functional. The procedure, abridged:
as §1

The test system of another assay is DU-145. In words: Growth inhibitory activity against human prostate DU-145 cell line. Type of assay: functional. A digest of the protocol:
as §1

For assay [4], the target named is T1, DNA topoisomerase 1 (Homo sapiens). Nature of the assay: Induction of topoisomerase I mediated DNA cleavage; Activity similar to 1 uM camptothecin; weak activity.
For a further assay, the system named is HCT-116. In words: Growth inhibitory activity against human colon HCT116 cell line. Type of assay: functional. The procedure, abridged: as §1
The subject of the next assay is SN12C. Nature of the assay: Growth inhibitory activity against human renal SN12C cell line. Type of assay: functional. The procedure, abridged:
as §1

The test system of another assay is OVCAR-3. Nature of the assay: Growth inhibitory activity against human ovarian OVCAR-3 cell line. Type of assay: functional. A digest of the protocol:
as §1

Assay [5] has as its target T1, DNA topoisomerase 1 (Homo sapiens). Nature of the assay: Induction of topoisomerase I mediated DNA cleavage; weak activity.

For orientation: GI50 means the concentration that inhibits growth by half. For `O=C1c2ccccc2-c2c1c1ccccc1c(=O)n2CCCn1ccnc1`, the “Mean graph mid point” value in assay [1] turned out to be 1.86. In addition, the DNA cleavage result in assay [2] is given as “Activity similar to 1 uM camptothecin”. In assay [3], it took 2340 nM to inhibit growth by half (GI50).

Regarding `CCn1c2c(c3cc(OC)c(OC)cc3c1=O)C(=O)c1cc3c(cc1-2)OCO3`, the “Mean graph mid point” value in assay [1] came out at 2.4. Also, the GI50 turned out to be 2200 nM in the assay with HOP-62; 2600 nM with MDA-MB-435; 2100 nM in the assay with UACC-62; 2300 nM in the assay on DU-145; 2000 nM in assay [3]; 2600 nM in the assay with HCT-116. Further, the GI50 is 3600 nM with SN12C and 3000 nM in the assay on OVCAR-3. Besides, the DNA cleavage entry in assay [4] was “+/-”.

Consider `O=C1c2ccccc2-c2c1c1ccccc1c(=O)n2CCN1CCNCC1`, for which the “Mean graph mid point” value in assay [1] stood at 1.86. Also, the GI50 in the assay on HOP-62 was determined as 1910 nM; with MDA-MB-435 it was 1950 nM; with UACC-62 it was 1380 nM; in the assay with DU-145, 3090 nM; in assay [3], 1990 nM; in the assay with HCT-116, 580 nM. In addition, the GI50 came out at 2190 nM in the assay with SN12C and 1120 nM in the assay with OVCAR-3. In addition, the DNA cleavage result in assay [5] is “Weak activity”.

As for `Cl.NCCCn1c2c(c3ccccc3c1=O)C(=O)c1cc3c(cc1-2)OCO3`, in [1], the “Mean graph mid point” value turned out to be 0.25. In addition, the 50% growth inhibitory concentration (GI50) in the assay with HOP-62 is 280 nM; in the assay on MDA-MB-435, 1820 nM; in the assay with UACC-62, 180 nM; with DU-145, 60 nM; in assay [3], 430 nM; in the assay on HCT-116, 680 nM. Further, the GI50 worked out at 190 nM with SN12C and 1450 nM in the assay on OVCAR-3. The DNA cleavage entry in assay [5] is “Weak activity”.

`O=C1c2ccccc2-c2c1c1ccccc1c(=O)n2CCCl`: the DNA cleavage entry in assay [4] is “+/-”. The compound further returned a GI50 in [3] of 2240 nM.

Values taken from ChEMBL document CHEMBL1138808, “Synthesis and anticancer activity of simplified indenoisoquinoline topoisomerase I inhibitors lacking substituents on the aromatic rings” (2004).
